An excerpt weighted towards active compounds, which were near 2.6% of everything screened.
SENP1 inh: human SENP1 catalytic domain inhibitors, primary screen, biochemical, FRET, uHTS | Sentrin-specific protease 1 (Homo sapiens), Q9P0U3 | recombinant SENP1 catalytic domain, CyPet-SUMO1-YPet FRET cleavage | inhibition, % at 10 µM | 360,000 tested, 0.21% active;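 active = inhibition at least 30% at 10 µM, raw YFP signal under a set limit, fluorescence ratio 0.5 to 1.5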;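 also: 0% = enzyme with DMSO and 100% = no enzyme wells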
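Assay system – human recombinant His6-tagged SENP1 catalytic domain enzyme · Input – SENP1 enzyme, 20 pM final · Buffer or medium – Tris pH 8 buffer plus EDTA, NaCl, BME, BSA, NP40, catalase · Schedule – 50 min reaction at room temperature · Technique – FRET read of cyan and yellow fluorescence · Control set – no-enzyme wells low, DMSO-plus-enzyme wells high control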
UCH37 inh: inhibitors of human UCH37 deubiquitinase, primary screen, biochemical, Ub-AMC cleavage, fluorescence; AID 588478, 2011; purified proteasome/UCH37; Ubiquitin carboxyl-terminal hydrolase isozyme L5 (Homo sapiens), Q9Y5K5; inhibition, % (test concentration not listed); 330,000 tested, 0.33% active;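 active = mean inhibition over replicate wells above about 20%, limit read from the data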;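 also: 0% = compound-free wells with enzyme and 100% = wells lacking proteasome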
Target sequence (Q9Y5K5 whole entry, looked up): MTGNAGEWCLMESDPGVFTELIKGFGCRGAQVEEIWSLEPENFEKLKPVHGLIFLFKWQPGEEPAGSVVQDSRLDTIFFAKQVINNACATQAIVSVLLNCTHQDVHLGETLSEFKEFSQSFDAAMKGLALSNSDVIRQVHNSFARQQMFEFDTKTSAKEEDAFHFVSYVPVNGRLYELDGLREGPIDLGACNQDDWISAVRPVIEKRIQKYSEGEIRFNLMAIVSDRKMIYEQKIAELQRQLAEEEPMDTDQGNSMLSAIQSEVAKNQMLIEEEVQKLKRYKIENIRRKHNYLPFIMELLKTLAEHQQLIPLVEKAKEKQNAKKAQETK
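Schedule: 30 min plus 25 min, room temperature / Material: human UCH37 within purified proteasomes / Technique: AMC fluorescence intensity at 355/460 nm / Buffer or medium: pH 7.4 Tris-HCl (50 mM) with ovalbumin, ATP-MgCl2, DTT / Controls: wells without proteasome as full block, compound-free enzyme plus substrate as uninhibited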
SENP6 inh: SENP6 protease inhibitors, primary screen, biochemical, luminescence, uHTS; Sentrin-specific protease 6 (Homo sapiens), Q9GZR1; Recombinant SENP6 catalytic domain, aminoluciferin luminescence; inhibition, % at 10 µM; 330,000 tested, 1.8% active;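 active = inhibition above about 50% at the single tested dose, limit read from the data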;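 also: plate controls were DMSO wells with enzyme for no effect and DMSO wells lacking enzyme for full effect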
SENP8 block-1: SENP8 protease inhibitors, primary screen, biochemical, luminescence; Sentrin-specific protease 8 (Homo sapiens), Q96LD8; purified SENP8, Z-RLRGG-aminoluciferin cleavage; inhibition, % at 10 µM; 330,000 tested, 1.2% active; AID 2540, 2010; in the data active = inhibition above about 50%
Target sequence (Q96LD8 whole entry, looked up): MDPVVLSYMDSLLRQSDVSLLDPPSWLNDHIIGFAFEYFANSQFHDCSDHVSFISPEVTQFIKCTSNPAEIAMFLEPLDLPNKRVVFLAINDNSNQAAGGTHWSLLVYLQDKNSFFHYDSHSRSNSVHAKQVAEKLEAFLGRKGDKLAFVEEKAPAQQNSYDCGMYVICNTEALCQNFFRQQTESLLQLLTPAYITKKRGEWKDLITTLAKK
SENP7 inh: SENP7 protease inhibitors, primary screen, biochemical, luminescence, uHTS | recombinant SENP7, Z-RLRGG-aminoluciferin luminescence, 40 min | inhibition, % at 5 µM | 330,000 tested, 1.5% active | AID 434973, 2010;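 active = inhibition above about 50% at the single test dose, limit read from the data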;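 also: plate controls were DMSO with enzyme for no effect and no enzyme buffer wells for full effect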
SENP8 block-2: human SENP8 protease inhibitors, primary screen, biochemical, fluorescence, Nedd8 protein substrate, uHTS; Sentrin-specific protease 8 (Homo sapiens), Q96LD8; recombinant SENP8; inhibition, % at 20 µM; 360,000 tested, 0.64% active; in the data active = inhibition mostly above about 40%, no sharp cut-off; inactive = mostly below about 27%
Active calls of the source: *; i = inactive; . = no result given.

SMILES | SENP1 inh | UCH37 inh | SENP6 inh | SENP8 block-1 | SENP7 inh | SENP8 block-2
COc1ccc(NC(=O)c2ccc(NC(=O)c3cccnc3)cc2)cc1 | -11 | . | . | . | . | 3
C=CCn1cc(/C=C/c2cc[n+](C)cc2)c2ccccc21 | -28 | 22* | 24 | 9 | -3 | 4
O=C(CNC(=O)c1ccco1)NN=Cc1cc(Br)ccc1O | . | -11 | . | . | . | .
CCC(=O)n1nc(-c2ccccc2)nc1N | 1 | 23* | -3 | -2 | 1 | 23
COc1ccc(/C(=N/Nc2ncnc3ccccc23)C(=O)O)cc1 | 4 | . | -25 | -1 | 2 | -7
O=C(NNc1ccccc1[N+](=O)[O-])Nc1ccc(F)cc1F | -22 | 2 | -4 | 0 | 6 | 25
C=CCOc1ccc(/C=C/C(C)=N\O)cc1 | 3 | . | 79* | 83* | 89* | 15
N#C/C(=N/Nc1ccc(OC(F)(F)F)cc1)C(N)=S | -1 | . | 79* | 49 | -55 | 46*
COc1ccc(C=NNC(=O)c2ccncc2)c(C(=O)O)c1OC | . | 9 | . | . | . | .
O=C(Nc1nc2ccccc2[nH]1)c1ccc([N+](=O)[O-])cc1 | -46 | 1 | 43 | 15 | 85* | 23
Cc1cc(C(=O)NN)c2cc(Br)ccc2n1 | 1 | 3 | -13 | -1 | 0 | 12
O=C(CCN1C(=O)/C(=C\C=C\c2ccccc2)SC1=S)Nc1ccc(C(=O)O)cc1 | -11 | 7 | 59* | 60* | 18 | 16
CCn1c2ccccc2nc2cc3c(cc21)c(Cl)c(=O)c1ccccc13 | 1 | . | . | . | . | 81*
O=C(O)c1ccccc1C=NNC(=O)c1cc(-c2ccco2)nc2ccccc12 | . | -218 | . | . | . | .
Nc1cc(C(=O)O)c(N)c2c1C(=O)c1ccccc1C2=O | 8 | 15 | 59* | 23 | 11 | 51*
C#CCNC(=O)C1=C[C@@H](c2ccc(Br)cc2)[C@H](CCCO)[C@@H](OCC)O1 | 0 | 24* | 6 | -1 | 0 | 6
Oc1ccc(N=Nc2ccc3c(c2)OCCO3)c(O)c1 | 17 | 3 | 95* | 95* | 91* | 45*
CC(=NNc1nc(C(C)(C)C)cs1)c1ccccc1 | . | 6 | . | . | . | .
CC1CC(=O)c2c(cc3c(-c4c(O)cc(O)c5c(O)c6c(cc45)OC(C)CC6=O)c(O)cc(O)c3c2O)O1 (centres undefined) | 70* | 22* | 41 | 22 | 26 | 71*
Oc1ccc(NCc2ccc(OCc3ccccc3)cc2)cc1 | 4 | -2 | . | . | . | 32
Cc1noc(/C=C/Nc2ccc(F)cc2F)c1[N+](=O)[O-] | -25 | . | 87* | 84* | 97* | 7
COc1ccc(CNc2ccc3cn[nH]c3c2)c(OC)c1OC | -43 | 22* | 33 | 19 | 26 | -68
COc1ccc(-c2cc(-c3ccccc3)nc(=O)[nH]2)cc1 | 1 | i | -23 | -6 | 0 | -436
Cc1c(C(=O)c2ccc(F)cc2F)c2ccccn2c1CCc1ccccn1 | -27 | . | . | . | . | 36
Cc1ccccc1NN=Cc1c(C)nc2ccccn12 | . | -19 | . | . | . | .
SMILES | SENP1 inh | UCH37 inh | SENP6 inh | SENP8 block-1 | SENP7 inh | SENP8 block-2
CCOC(=O)c1c(C)[nH]c(N=Nc2ccccc2)c1C | 1 | 0 | 14 | 11 | 9 | 44*
Cc1ccc(N(CC(=O)NN=Cc2cccs2)S(C)(=O)=O)cc1 | . | 1 | . | . | . | .
O=C1CC(c2ccc(O)c(O)c2)Oc2c1ccc(O)c2O (centres undefined) | 4 | 5 | 3 | 22 | -3 | 51*
COc1ccc2cc1Oc1ccc(cc1)CC1c3c(cc(OC)c4c3Oc3cc5c(cc3O4)CCNC5C2)CCN1C (centres undefined) | 1 | 1 | -13 | -5 | -12 | 45*
O=C(O)c1ccccc1N/N=C/c1c(Sc2nnnn2-c2ccccc2)nc2ccccn2c1=O | 71* | . | -3 | 4 | -1 | 18
CCOc1ccc(NC(=O)Nc2ccc3nsnc3c2)cc1 | 9 | -4 | -8 | -6 | -1 | -6
COc1cc(/C=C2\SC(=S)N(NC(=O)c3ccccc3O)C2=O)ccc1O | 59* | 11 | 6 | 10 | -1 | 18
CC(C)(C)C(=O)[C@@H]1[C@@H]2C(=O)N(c3ccc4c(c3)OCCO4)C(=O)[C@@H]2C2c3ccccc3C=CN21 (some centres undefined) | 9 | 12 | 24 | 14 | 10 | 60*
Oc1ccc(N=Nc2ccc3c(c2)OCCO3)c2cccnc12 | 5 | 6 | -9 | -11 | -10 | 40*
O=C(Nc1cccc(C(=O)Nc2ccc(Cl)cn2)c1)c1ccccc1 | 1 | 1 | 8 | -4 | 9 | 8
CC(C)C(=O)ON=C(N)c1ccc(Oc2ccc(Cl)cc2)c([N+](=O)[O-])c1 | . | 5 | . | . | . | .
Cc1cccc2nc(COc3ccc4ccccc4c3Br)cn12 | -8 | . | 57* | 22 | 34 | 17
CCc1sc(N(C(=O)Cc2ccccc2)c2ccc(F)cc2)nc1-c1ccccc1 | 0 | 24* | -33 | -6 | 2 | 18
Cc1ccc(-n2nnnc2SCC(=O)N2CCc3ccccc3C2)cc1 | -3 | 11 | 12 | 14 | 10 | 41*
Cc1ccc(C=NNC(=O)c2cc3c(s2)CCCC3)o1 | . | -6 | . | . | . | .
N#CC(c1ccccc1)c1ccc([N+](=O)[O-])cc1 (centres undefined) | 1 | . | . | . | . | 1
Cc1cccc(C=Nc2sc3c(c2C#N)CCN(Cc2ccccc2)C3)c1O | . | 2 | . | . | . | .
O=C(CNC(=O)c1ccccc1)NN=C/C=C/c1ccccc1 | . | 8 | . | . | . | .
Cc1cc(C)c(S(=O)(=O)N=C2C=C(Sc3ncn[nH]3)C(=O)c3ccccc32)cc1C | . | 31* | . | . | . | .
CC(C)(C)OC(=O)NN=C/C=C/c1ccc2c(c1)OCO2 | . | -1 | . | . | . | .
CC(=NNC(=O)c1ccc(Cn2cc(Br)cn2)o1)c1ccc(NC(=O)c2ccoc2C)cc1 | . | -10 | . | . | . | .
O=c1cc(-c2ccc(O)c(O)c2)oc2ccc3ccccc3c12 | 0 | 2 | 95* | 96* | 99* | -87
CCNc1ccc(C(=O)OCC(=O)NCc2ccc(C)cc2)cc1[N+](=O)[O-] | 7 | -1 | -14 | -11 | -1 | 24
Cc1ccsc1C(=O)NN=Cc1ccc([N+](=O)[O-])cc1 | . | -1 | . | . | . | .
